Measured values of several laboratories.
Protocols differ between the studies behind these lines. pKd, pKi: −log10 of the molar value.
P2RY14: P2Y purinoceptor 14 (P2RY14, Homo sapiens, UniProt Q15391)
ADRA1B: Alpha-1B adrenergic receptor (ADRA1B, Homo sapiens, UniProt P35368)
Nuclear receptor subfamily 4 group A member 2: Nuclear receptor subfamily 4 group A member 2 (Homo sapiens, UniProt P43354)

Structure (SMILES) | target | read-out | method | endpoint | value
O=C(O)c1cc(-c2ccc(-n3cc(CCO)nn3)cc2)c2ccc(-c3ccc(C(F)(F)F)cc3)cc2c1 | P2RY14 | ligand displacement in cells | flow cytometry | pKi | 7.05
COc1ccccc1N1CCN(Cc2cccnc2Oc2ccc(-c3c(C)c(=O)[nH]c(=O)n3C)c(C)c2)CC1 | ADRA1B | ligand displacement | radioligand | pKi | 5.86
O=C(O)c1cc(-c2ccc(-c3c[nH]nn3)cc2)c2ccc(-c3ccc(C(F)(F)F)cc3)cc2c1 | P2RY14 | ligand displacement in cells | flow cytometry | pKi | 8.67
CCC(=O)NS(=O)(=O)c1ccc(-c2c(-c3ccccc3)noc2C)cc1 | Nuclear receptor subfamily 4 group A member 2 | binding | ITC | pKd | 5.80
CCC1c2ccsc2CCN1Cc1nc2ccc(Cl)cc2n1CCO (stereo not drawn) | DDB1- and CUL4-associated factor 1 (DCAF1, Homo sapiens, UniProt Q9Y4B6) | binding | SPR | pKd | 4.70
O=C(O)c1cc(-c2ccc(-c3ccc(Cl)s3)cc2)c2ccc(-c3ccc(C(F)(F)F)cc3)cc2c1 | P2RY14 | ligand displacement in cells | flow cytometry | pKi | 5.92
Cc1cc(Oc2ncccc2CN2CCN(c3ccccc3[N+](=O)[O-])CC2)ccc1-c1c(C)c(=O)[nH]c(=O)n1C | ADRA1B | ligand displacement | radioligand | pKi | 5.53
O=C(O)c1cc(-c2ccc(-n3ccnn3)cc2)c2ccc(-c3ccc(C(F)(F)F)cc3)cc2c1 | P2RY14 | ligand displacement in cells | flow cytometry | pKi | 7.85
Cc1cc(Oc2ncccc2CN2CCN(c3cccc(Cl)c3)CC2)ccc1-c1c(C)c(=O)[nH]c(=O)n1C | ADRA1B | ligand displacement | radioligand | pKi | 6.19
COc1cccc2c(Nc3ccc4[nH]c(C(=O)N/N=C/c5ccc(SC)cc5)cc4c3)cc(C)nc12 | Nuclear receptor subfamily 4 group A member 2 | binding | ITC | pKd | 5.55
Cc1cc(Oc2ncccc2CN2CCN(c3cccc(C)c3C)CC2)ccc1-c1c(C)c(=O)[nH]c(=O)n1C | ADRA1B | ligand displacement | radioligand | pKi | 5.35
Cc1onc(-c2ccccc2)c1-c1ccc(S(N)(=O)=O)cc1 | Nuclear receptor subfamily 4 group A member 2 | binding | ITC | pKd | 5.92
Nc1ncnc2c1ncn2[C@@H]1O[C@H](COP(=O)(O)OP(=O)(O)OP(=O)(O)O)[C@@H](O)[C@H]1O | P2X purinoceptor 7 (P2RX7, Homo sapiens, UniProt Q99572) | binding | SPR | pKd | 3.65
COC(=O)c1cn(C)c2ccc(-c3cccnc3)cc12 | Nuclear receptor subfamily 4 group A member 2 | binding | ITC | pKd | 6.40
O=C(O)c1cc(-c2ccc(-n3nncc3CCOP(=O)(O)O)cc2)c2ccc(-c3ccc(C(F)(F)F)cc3)cc2c1 | P2RY14 | ligand displacement in cells | flow cytometry | pKi | 7.04
